From ChEMBL document CHEMBL2177098, “Synthesis and evaluation of novel ¹⁸F labeled 2-pyridinylbenzoxazole and 2-pyridinylbenzothiazole derivatives as ligands for positron emission tomography (PET) imaging of β-amyloid plaques” (J Med Chem, 2012)

How the values were obtained:
Intestine [1] = assay: Drug uptake in ICR mouse intestine assessed per organ at 370 kBq/100 ul, iv at 30 mins by gamma-counting analysis; format: ADME, organism-based; conditions: in vivo, 0.5 h
Outline: (§1)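 Male ICR mice (5 weeks, about 20 g) got 18F tracer in saline (370 KBq per 100 μL) via tail vein; n = 5 per time point, killed at 2, 10, 30, 60 min. Organs removed and γ-counted against diluted injectate; expressed as % injected dose per organ.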

Brain [2] = assay: Ratio of drug uptake in brain at 2 mins to drug uptake in brain at 60 mins in ICR mouse at 370 KBq/100 ul, iv; format: ADME, organism-based; conditions: in vivo
Outline: (§2)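 Normal male ICR mice (5 weeks, about 20 g) received the ¹⁸F tracer in saline (370 KBq per 100 μL) by tail-vein injection. Groups of n = 5 were killed at 2, 10, 30 and 60 min. Organs were removed, weighed and γ-counted against diluted aliquots of the injectate, giving % dose per gram. Stomach and intestine were expressed per organ. The brain ratio is 2 min/60 min uptake. Values are mean ± SD.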

Liver [3] = assay: Drug uptake in ICR mouse liver at 370 kBq/100 ul, iv at 10 mins by gamma-counting analysis; format: ADME, organism-based; conditions: in vivo
Outline: (§3)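 Male ICR mice (5 weeks, about 20 g) got 18F tracer in saline (370 KBq per 100 μL) via tail vein; n = 5 per time point, killed at 2, 10, 30, 60 min. Organs weighed and γ-counted; percent dose per gram wet tissue from comparison with diluted injectate aliquots.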

Kidney [4] = assay: Drug uptake in ICR mouse kidney at 370 kBq/100 ul, iv at 2 mins by gamma-counting analysis; format: ADME, organism-based; conditions: in vivo; outline: as §3
Stomach [5] = assay: Drug uptake in ICR mouse stomach assessed per organ at 370 kBq/100 ul, iv at 30 mins by gamma-counting analysis; format: ADME, organism-based; conditions: in vivo, 0.5 h; outline: as §1
Heart [6] = assay: Drug uptake in ICR mouse heart at 370 kBq/100 ul, iv at 60 mins by gamma-counting analysis; format: ADME, organism-based; conditions: in vivo, 1 h; outline: as §3
[7] = n-Octanol-PBS buffer partition coefficient, log D of the compound at 1.5 MBq after 3 mins at pH 7.4; format: physicochemical
Outline: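 The tracer was partitioned between n-octanol and PBS by vortexing for 3 min at room temperature, then centrifuged for 5 min at 3000 rpm. Samples of the octanol (50 μL) and aqueous (500 μL) layers were counted. log D is the log of the octanol/PBS counts-per-gram ratio. The octanol layer was repartitioned until values were consistent. Measured in triplicate and repeated three times.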

Spleen [8] = assay: Drug uptake in ICR mouse spleen at 370 kBq/100 ul, iv at 30 mins by gamma-counting analysis; format: ADME, organism-based; conditions: in vivo, 0.5 h; outline: as §3
Heart [9] = assay: Drug uptake in ICR mouse heart at 370 kBq/100 ul, iv at 30 mins by gamma-counting analysis; format: ADME, organism-based; conditions: in vivo, 0.5 h; outline: as §3
Bone [10] = assay: Drug uptake in ICR mouse bone at 370 kBq/100 ul, iv at 30 mins by gamma-counting analysis; format: ADME, organism-based, Bone element; conditions: in vivo, 0.5 h; outline: as §3
Spleen [11] = assay: Drug uptake in ICR mouse spleen at 370 kBq/100 ul, iv at 2 mins by gamma-counting analysis; format: ADME, organism-based; conditions: in vivo; outline: as §3
Intestine [12] = assay: Drug uptake in ICR mouse intestine assessed per organ at 370 kBq/100 ul, iv at 60 mins by gamma-counting analysis; format: ADME, organism-based; conditions: in vivo, 1 h; outline: as §1
Liver [13] = assay: Drug uptake in ICR mouse liver at 370 kBq/100 ul, iv at 2 mins by gamma-counting analysis; format: ADME, organism-based; conditions: in vivo; outline: as §3
Lung [14] = assay: Drug uptake in ICR mouse lung at 370 kBq/100 ul, iv at 2 mins by gamma-counting analysis; format: ADME, organism-based; conditions: in vivo; outline: as §3
Lung [15] = assay: Drug uptake in ICR mouse lung at 370 kBq/100 ul, iv at 60 mins by gamma-counting analysis; format: ADME, organism-based; conditions: in vivo, 1 h; outline: as §3
Brain [16] = assay: Drug uptake in ICR mouse brain at 370 kBq/100 ul, iv at 60 mins by gamma-counting analysis; format: ADME, organism-based; conditions: in vivo, 1 h; outline: as §3
Lung [17] = assay: Drug uptake in ICR mouse lung at 370 kBq/100 ul, iv at 10 mins by gamma-counting analysis; format: ADME, organism-based; conditions: in vivo; outline: as §3
Heart [18] = assay: Drug uptake in ICR mouse heart at 370 kBq/100 ul, iv at 2 mins by gamma-counting analysis; format: ADME, organism-based; conditions: in vivo; outline: as §3
Blood [19] = assay: Drug uptake in ICR mouse blood at 370 kBq/100 ul, iv at 60 mins by gamma-counting analysis; format: ADME, organism-based; conditions: in vivo, 1 h; outline: as §3
Stomach [20] = assay: Drug uptake in ICR mouse stomach assessed per organ at 370 kBq/100 ul, iv at 60 mins by gamma-counting analysis; format: ADME, organism-based; conditions: in vivo, 1 h; outline: as §2
Blood [21] = assay: Drug uptake in ICR mouse blood at 370 kBq/100 ul, iv at 30 mins by gamma-counting analysis; format: ADME, organism-based; conditions: in vivo, 0.5 h; outline: as §3
Spleen [22] = assay: Drug uptake in ICR mouse spleen at 370 kBq/100 ul, iv at 10 mins by gamma-counting analysis; format: ADME, organism-based; conditions: in vivo; outline: as §3
Brain [23] = assay: Drug uptake in wild type C57BL6 mouse brain at 370 KBq/100 ul after 1 hr by autoradiographic analysis; format: ADME, tissue-based; conditions: in vitro
Outline: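 Paraffin brain sections from 12-month-old male control C57BL6 mice were deparaffinized through xylene and graded ethanol, then held in PBS (0.2 M, pH 7.4) for 30 min. They were incubated with the ¹⁸F tracer (370 KBq per 100 μL) for 1 h at room temperature. Sections were washed in 40% EtOH, rinsed with water for 1 min, dried, and exposed to a phosphor plate for 2 h. The same sections were then stained with thioflavin S.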

Brain [24] = assay: Drug uptake in ICR mouse brain at 370 kBq/100 ul, iv at 10 mins by gamma-counting analysis; format: ADME, organism-based; conditions: in vivo; outline: as §3
Blood [25] = assay: Drug uptake in ICR mouse blood at 370 kBq/100 ul, iv at 10 mins by gamma-counting analysis; format: ADME, organism-based; conditions: in vivo; outline: as §3
Stomach [26] = assay: Drug uptake in ICR mouse stomach assessed per organ at 370 kBq/100 ul, iv at 10 mins by gamma-counting analysis; format: ADME, organism-based; conditions: in vivo; outline: as §1
Bone [27] = assay: Drug uptake in ICR mouse bone at 370 kBq/100 ul, iv at 10 mins by gamma-counting analysis; format: ADME, organism-based, Bone element; conditions: in vivo; outline: as §3
Lung [28] = assay: Drug uptake in ICR mouse lung at 370 kBq/100 ul, iv at 30 mins by gamma-counting analysis; format: ADME, organism-based; conditions: in vivo, 0.5 h; outline: as §3
Kidney [29] = assay: Drug uptake in ICR mouse kidney at 370 kBq/100 ul, iv at 10 mins by gamma-counting analysis; format: ADME, organism-based; conditions: in vivo; outline: as §3
Blood [30] = assay: Drug uptake in ICR mouse blood at 370 kBq/100 ul, iv at 2 mins by gamma-counting analysis; format: ADME, organism-based; conditions: in vivo; outline: as §3
Liver [31] = assay: Drug uptake in ICR mouse liver at 370 kBq/100 ul, iv at 30 mins by gamma-counting analysis; format: ADME, organism-based; conditions: in vivo, 0.5 h; outline: as §3
Spleen [32] = assay: Drug uptake in ICR mouse spleen at 370 kBq/100 ul, iv at 60 mins by gamma-counting analysis; format: ADME, organism-based; conditions: in vivo, 1 h; outline: as §3
Kidney [33] = assay: Drug uptake in ICR mouse kidney at 370 kBq/100 ul, iv at 30 mins by gamma-counting analysis; format: ADME, organism-based; conditions: in vivo, 0.5 h; outline: as §3
Brain [34] = assay: Drug uptake in ICR mouse brain at 370 kBq/100 ul, iv at 30 mins by gamma-counting analysis; format: ADME, organism-based; conditions: in vivo, 0.5 h; outline: as §3
Brain [35] = assay: Drug uptake in ICR mouse brain at 370 kBq/100 ul, iv at 2 mins by gamma-counting analysis; format: ADME, organism-based; conditions: in vivo; outline: as §3
Kidney [36] = assay: Drug uptake in ICR mouse kidney at 370 kBq/100 ul, iv at 60 mins by gamma-counting analysis; format: ADME, organism-based; conditions: in vivo, 1 h; outline: as §3
Stomach [37] = assay: Drug uptake in ICR mouse stomach assessed per organ at 370 kBq/100 ul, iv at 2 mins by gamma-counting analysis; format: ADME, organism-based; conditions: in vivo; outline: as §1
Liver [38] = assay: Drug uptake in ICR mouse liver at 370 kBq/100 ul, iv at 60 mins by gamma-counting analysis; format: ADME, organism-based; conditions: in vivo, 1 h; outline: as §3
Intestine [39] = assay: Drug uptake in ICR mouse intestine assessed per organ at 370 kBq/100 ul, iv at 2 mins by gamma-counting analysis; format: ADME, organism-based; conditions: in vivo; outline: as §1
Bone [40] = assay: Drug uptake in ICR mouse bone at 370 kBq/100 ul, iv at 60 mins by gamma-counting analysis; format: ADME, organism-based, Bone element; conditions: in vivo, 1 h; outline: as §3
Bone [41] = assay: Drug uptake in ICR mouse bone at 370 kBq/100 ul, iv at 2 mins by gamma-counting analysis; format: ADME, organism-based, Bone element; conditions: in vivo; outline: as §3
Intestine [42] = assay: Drug uptake in ICR mouse intestine assessed per organ at 370 kBq/100 ul, iv at 10 mins by gamma-counting analysis; format: ADME, organism-based; conditions: in vivo; outline: as §1
Brain [43] = assay: Drug uptake in healthy human brain at 370 KBq/100 ul after 1 hr by autoradiographic analysis; format: ADME, tissue-based; conditions: in vitro
Heart [44] = assay: Drug uptake in ICR mouse heart at 370 kBq/100 ul, iv at 10 mins by gamma-counting analysis; format: ADME, organism-based; conditions: in vivo; outline: as §3
[45] = Displacement of [125I]-IMPY from amyloid beta (1 to 42) fibrils after 2 hrs by gamma-counting analysis
Outline: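 Competition binding with aggregated Aβ1-42 fibrils and [125I]IMPY (60000−100000 cpm/100 μL) in 0.05% BSA (1 mL total); inhibitors 10⁻⁴−10^−8.5 M in ethanol. Incubated 37 °C for 2 h, then GF/B vacuum filtration with PBS (0.02 M, pH 7.4) washes and γ counting. Three repeats; IC50 converted to Ki by Cheng−Prusoff.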

CNc1ccc(-c2nc3ccc(OCCOCCOCC[18F])cc3s2)cn1
Drug uptake (Intestine [1]): 21.68 %ID | Ratio (Brain [2]): 1.77 | Drug uptake (Liver [3]): 9.38 % ID/g | Drug uptake (Kidney [4]): 6.02 % ID/g | Drug uptake (Stomach [5]): 11.46 %ID | Drug uptake (Heart [6]): 1.85 % ID/g | logD at 0.05 h [7]: 2.85 | Drug uptake (Spleen [8]): 1.74 % ID/g | Drug uptake (Heart [9]): 1.96 % ID/g | Drug uptake (Bone [10]): 1.33 % ID/g | Drug uptake (Spleen [11]): 2.68 % ID/g | Drug uptake (Intestine [12]): 18.6 %ID | Drug uptake (Liver [13]): 15.22 % ID/g | Drug uptake (Lung [14]): 5.53 % ID/g | Drug uptake (Lung [15]): 1.93 % ID/g | Drug uptake (Brain [16]): 1.26 % ID/g | Drug uptake (Lung [17]): 3.36 % ID/g | Drug uptake (Heart [18]): 3.53 % ID/g | Drug uptake (Blood [19]): 2.94 % ID/g | Drug uptake (Stomach [20]): 8.78 %ID | Drug uptake (Blood [21]): 3.49 % ID/g | Drug uptake (Spleen [22]): 2.05 % ID/g | Drug uptake (Brain [23]): Not Active | Drug uptake (Brain [24]): 1.63 % ID/g | Drug uptake (Blood [25]): 4.25 % ID/g | Drug uptake (Stomach [26]): 9.44 %ID | Drug uptake (Bone [27]): 0.86 % ID/g | Drug uptake (Lung [28]): 3.11 % ID/g | Drug uptake (Kidney [29]): 4.04 % ID/g | Drug uptake (Blood [30]): 6.92 % ID/g | Drug uptake (Liver [31]): 8.16 % ID/g | Drug uptake (Spleen [32]): 1.49 % ID/g | Drug uptake (Kidney [33]): 3.12 % ID/g | Drug uptake (Brain [34]): 1.31 % ID/g | Drug uptake (Brain [35]): 2.23 % ID/g | Drug uptake (Kidney [36]): 2.66 % ID/g | Drug uptake (Stomach [37]): 2.96 %ID | Drug uptake (Liver [38]): 4.12 % ID/g | Drug uptake (Intestine [39]): 5.69 %ID | Drug uptake (Bone [40]): 1.42 % ID/g | Drug uptake (Bone [41]): 1.19 % ID/g | Drug uptake (Intestine [42]): 10.06 %ID | Drug uptake (Brain [43]): Not Active | Drug uptake (Heart [44]): 2.16 % ID/g | Ki [45]: 9.3 nM
